Measurements reported in ChEMBL document CHEMBL3259624, “Netamines H-N, tricyclic alkaloids from the marine sponge Biemna laboutei and their antimalarial activity” (J Nat Prod, 2014).
Calls of active or inactive are those of the source. The calls are words filed in the database; no cut-off is given here.

Assays:
KB [1] = assay: Cytotoxicity against human KB cells at 1 uM after 72 hrs; assay type: functional, cell-based
Outline: (§1)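 KB cells exposed to compounds for 72 h, with DMSO-only cells as control. Proliferation was read with CellTiter 96 Aqueous One reagent and expressed as % inhibition of proliferation relative to the DMSO control, as mean ± SE of triplicate.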

Plasmodium falciparum = assay: Antiplasmodial activity against Plasmodium falciparum by LDH assay; assay type: functional, organism-based
KB [2] = assay: Cytotoxicity against human KB cells after 72 hrs; assay type: functional, cell-based; outline: as §1

Compound | Activity (KB [1]) | IC50 (Plasmodium falciparum) [nM] | IC50 (KB [2]) [nM]
CCC/C=C\C[C@H]1c2nc(N)nc3c2[C@@H](CC3)C[C@H]1C | inactive | 20700 | –
CCC/C=C\CC1=C2N=C(N)N[C@H]3CC[C@@H](C[C@H]1C)[C@@H]23 (relative stereo) | – | – | 1000
CCC/C=C\C[C@@H]1c2nc(N)nc3c2[C@@H](CC3)C[C@H]1CCC (relative stereo) | inactive | – | –
CCCC[C@@H]1c2nc(N)nc3c2[C@@H](CC3)C[C@H]1CCC | inactive | – | –
CCC/C=C\C[C@H]1c2nc(N)nc3c2[C@@H](CC3)C[C@H]1CCC | inactive | – | –
CC/C=C/C1=C2N=C(N)N[C@H]3CC[C@@H](C[C@@H]1C)[C@@H]23 | inactive | – | –
CCC[C@@H]1C[C@@H]2CC[C@@H]3NC(N)=NC(=C1CC)[C@H]23 (relative stereo) | inactive | 2400 | –
CCCCCCC1=C2N=C(N)N[C@H]3CC[C@@H](C[C@H]1CCC)[C@@H]23 | inactive | – | –
CCC/C=C\C[C@@H]1c2nc(N)nc3c2[C@@H](CC3)C[C@H]1C | inactive | – | –
